Laboratory results taken from the M2OR odorant receptor database.

Tests used:
Details in all cases: stereoisomer not certain
UniProt Q8VGX8 = molecular target: T1, UniProt Q8VGX8
T1 sequence (whole entry): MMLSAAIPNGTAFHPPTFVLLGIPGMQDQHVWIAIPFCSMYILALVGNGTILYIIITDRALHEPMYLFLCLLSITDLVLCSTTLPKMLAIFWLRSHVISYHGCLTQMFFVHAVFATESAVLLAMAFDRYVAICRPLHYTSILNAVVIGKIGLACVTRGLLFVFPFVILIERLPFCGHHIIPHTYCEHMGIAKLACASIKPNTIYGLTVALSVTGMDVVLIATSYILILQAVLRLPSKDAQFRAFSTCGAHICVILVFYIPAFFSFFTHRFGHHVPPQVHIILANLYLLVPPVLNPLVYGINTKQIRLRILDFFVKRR
Summary of the method: (§1)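 Transient luciferase assays in mammalian cell lines were common, though methods varied by source. The values come from published papers and their supplementary material, with extra details from the original authors when needed. Responsive refers to a measured signal the original authors judged statistically different from baseline, and non-responsive (inactive) to the remainder.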

UniProt Q8VGY6 = molecular target: T2, UniProt Q8VGY6
T2 sequence (whole entry): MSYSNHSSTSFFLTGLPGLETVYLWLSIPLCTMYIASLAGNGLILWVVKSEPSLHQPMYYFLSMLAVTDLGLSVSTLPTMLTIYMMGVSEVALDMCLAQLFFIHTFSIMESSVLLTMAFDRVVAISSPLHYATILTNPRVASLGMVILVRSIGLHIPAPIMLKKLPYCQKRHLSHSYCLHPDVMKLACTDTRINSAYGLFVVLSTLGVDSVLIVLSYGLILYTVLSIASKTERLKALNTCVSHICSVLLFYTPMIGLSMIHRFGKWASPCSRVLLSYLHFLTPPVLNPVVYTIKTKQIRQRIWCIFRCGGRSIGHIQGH
Summary of the method: as §1

UniProt Q8VGZ2 = molecular target: T3, UniProt Q8VGZ2
T3 sequence (whole entry): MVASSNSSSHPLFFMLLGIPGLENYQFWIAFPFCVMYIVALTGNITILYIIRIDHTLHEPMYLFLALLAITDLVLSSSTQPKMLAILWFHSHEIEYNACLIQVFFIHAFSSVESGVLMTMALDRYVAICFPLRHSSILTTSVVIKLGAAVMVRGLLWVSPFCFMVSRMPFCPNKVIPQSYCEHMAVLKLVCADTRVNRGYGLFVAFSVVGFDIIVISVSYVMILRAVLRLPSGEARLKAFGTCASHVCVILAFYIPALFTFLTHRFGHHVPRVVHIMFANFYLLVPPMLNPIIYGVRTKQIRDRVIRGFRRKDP
Summary of the method: as §1

UniProt Q8VGZ7 = molecular target: T4, UniProt Q8VGZ7
T4 sequence (whole entry): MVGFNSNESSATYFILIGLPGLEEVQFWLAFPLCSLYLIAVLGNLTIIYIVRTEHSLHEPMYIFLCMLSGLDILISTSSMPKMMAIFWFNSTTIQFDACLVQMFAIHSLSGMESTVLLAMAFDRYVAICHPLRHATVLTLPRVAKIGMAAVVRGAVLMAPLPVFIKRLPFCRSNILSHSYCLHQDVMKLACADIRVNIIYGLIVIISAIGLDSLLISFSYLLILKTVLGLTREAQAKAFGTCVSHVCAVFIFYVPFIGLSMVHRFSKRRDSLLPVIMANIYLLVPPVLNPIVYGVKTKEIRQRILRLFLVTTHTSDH
Summary of the method: as §1

UniProt Q8VH10 = molecular target: T5, UniProt Q8VH10
T5 sequence (whole entry): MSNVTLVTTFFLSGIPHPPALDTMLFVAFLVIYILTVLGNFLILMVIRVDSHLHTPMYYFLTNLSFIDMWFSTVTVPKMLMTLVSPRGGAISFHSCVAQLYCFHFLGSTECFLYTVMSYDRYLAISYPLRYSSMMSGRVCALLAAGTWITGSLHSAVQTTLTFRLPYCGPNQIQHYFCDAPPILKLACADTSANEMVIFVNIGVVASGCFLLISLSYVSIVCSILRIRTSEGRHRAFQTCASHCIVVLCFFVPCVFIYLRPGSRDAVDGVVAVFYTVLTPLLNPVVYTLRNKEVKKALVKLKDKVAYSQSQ
Summary of the method: as §1

UniProt Q8VH16 = molecular target: T6, UniProt Q8VH16
T6 sequence (whole entry): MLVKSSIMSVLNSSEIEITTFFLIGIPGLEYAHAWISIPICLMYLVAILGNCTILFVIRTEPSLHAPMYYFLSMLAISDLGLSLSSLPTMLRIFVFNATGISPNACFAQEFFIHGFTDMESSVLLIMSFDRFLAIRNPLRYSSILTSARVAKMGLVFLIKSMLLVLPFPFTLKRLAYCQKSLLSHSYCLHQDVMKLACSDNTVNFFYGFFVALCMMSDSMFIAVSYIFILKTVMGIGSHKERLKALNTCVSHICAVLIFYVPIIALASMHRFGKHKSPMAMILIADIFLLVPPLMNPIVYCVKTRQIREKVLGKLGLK
Summary of the method: as §1

UniProt Q8VH20 = molecular target: T7, UniProt Q8VH20
T7 sequence (whole entry): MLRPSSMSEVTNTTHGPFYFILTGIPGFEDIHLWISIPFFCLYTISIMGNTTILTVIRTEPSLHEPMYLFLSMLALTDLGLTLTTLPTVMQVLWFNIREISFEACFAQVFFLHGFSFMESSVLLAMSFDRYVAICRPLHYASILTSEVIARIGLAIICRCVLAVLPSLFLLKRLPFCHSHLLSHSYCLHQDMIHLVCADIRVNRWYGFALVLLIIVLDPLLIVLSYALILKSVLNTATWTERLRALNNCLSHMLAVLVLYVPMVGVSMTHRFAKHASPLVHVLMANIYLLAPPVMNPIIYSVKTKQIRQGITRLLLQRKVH
Summary of the method: as §1

UniProt Q8VH21 = molecular target: T8, UniProt Q8VH21
T8 sequence (whole entry): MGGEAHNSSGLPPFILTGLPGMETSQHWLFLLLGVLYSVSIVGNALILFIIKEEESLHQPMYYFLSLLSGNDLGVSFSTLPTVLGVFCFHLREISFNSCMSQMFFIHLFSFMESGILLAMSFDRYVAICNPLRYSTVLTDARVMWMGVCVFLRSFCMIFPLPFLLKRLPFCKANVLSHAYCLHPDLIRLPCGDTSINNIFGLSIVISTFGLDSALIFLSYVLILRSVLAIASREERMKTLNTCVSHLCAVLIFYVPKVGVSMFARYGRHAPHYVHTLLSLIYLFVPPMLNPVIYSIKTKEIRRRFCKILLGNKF
Summary of the method: as §1

UniProt Q924H8 = molecular target: T9, UniProt Q924H8
T9 sequence (whole entry): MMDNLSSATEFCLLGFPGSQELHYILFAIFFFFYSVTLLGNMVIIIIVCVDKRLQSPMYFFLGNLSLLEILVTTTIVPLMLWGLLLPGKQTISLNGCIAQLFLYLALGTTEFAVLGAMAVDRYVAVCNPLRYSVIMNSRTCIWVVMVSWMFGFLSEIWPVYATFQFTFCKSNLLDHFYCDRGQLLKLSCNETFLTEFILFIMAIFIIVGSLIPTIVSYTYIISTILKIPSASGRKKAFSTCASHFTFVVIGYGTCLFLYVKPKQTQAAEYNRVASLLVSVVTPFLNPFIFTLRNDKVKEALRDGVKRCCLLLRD
Summary of the method: as §1

UniProt Q9EPN9 = molecular target: T10, UniProt Q9EPN9
T10 sequence (whole entry): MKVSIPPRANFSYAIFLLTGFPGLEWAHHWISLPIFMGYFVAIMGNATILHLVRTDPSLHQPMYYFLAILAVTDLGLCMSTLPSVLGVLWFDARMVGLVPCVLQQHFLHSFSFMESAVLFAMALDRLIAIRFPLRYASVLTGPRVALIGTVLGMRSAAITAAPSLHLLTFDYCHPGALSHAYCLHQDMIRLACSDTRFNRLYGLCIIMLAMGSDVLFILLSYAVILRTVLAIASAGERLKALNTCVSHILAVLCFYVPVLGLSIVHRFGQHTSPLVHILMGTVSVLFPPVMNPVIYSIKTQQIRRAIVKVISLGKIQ
Summary of the method: as §1

UniProt Q9R0K2 = molecular target: UniProt Q9R0K2
UniProt Q9R0K2, sequence (Q9R0K2 as listed by the source): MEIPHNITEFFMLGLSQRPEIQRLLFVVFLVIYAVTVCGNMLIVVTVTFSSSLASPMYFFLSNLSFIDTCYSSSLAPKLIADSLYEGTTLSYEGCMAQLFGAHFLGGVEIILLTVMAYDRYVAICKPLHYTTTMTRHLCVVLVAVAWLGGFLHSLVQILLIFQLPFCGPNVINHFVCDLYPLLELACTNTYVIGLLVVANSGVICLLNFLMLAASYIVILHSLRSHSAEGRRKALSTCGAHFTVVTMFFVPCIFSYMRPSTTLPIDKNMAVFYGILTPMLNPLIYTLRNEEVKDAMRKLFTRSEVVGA
Summary of the method: as §1

UniProt Q9WU86 = molecular target: T11, UniProt Q9WU86
T11 sequence (whole entry): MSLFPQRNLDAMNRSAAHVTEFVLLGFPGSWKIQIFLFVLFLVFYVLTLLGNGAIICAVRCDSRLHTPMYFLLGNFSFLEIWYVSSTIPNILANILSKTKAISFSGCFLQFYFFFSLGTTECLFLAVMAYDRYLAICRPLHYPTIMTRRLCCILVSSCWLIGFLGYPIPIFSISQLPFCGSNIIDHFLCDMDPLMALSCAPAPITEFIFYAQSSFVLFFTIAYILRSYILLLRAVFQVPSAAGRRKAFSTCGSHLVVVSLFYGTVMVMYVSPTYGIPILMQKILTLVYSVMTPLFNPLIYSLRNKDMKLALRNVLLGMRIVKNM
Summary of the method: as §1
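Also: active if original authors judged signal statistically different from baseline.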

| SMILES | odorant receptor agonist call (UniProt Q8VGX8) | odorant receptor agonist call (UniProt Q8VGY6) | odorant receptor agonist call (UniProt Q8VGZ2) | odorant receptor agonist call (UniProt Q8VGZ7) | odorant receptor agonist call (UniProt Q8VH10) | odorant receptor agonist call (UniProt Q8VH16) | odorant receptor agonist call (UniProt Q8VH20) | odorant receptor agonist call (UniProt Q8VH21) | odorant receptor agonist call (UniProt Q924H8) | odorant receptor agonist call (UniProt Q9EPN9) | odorant receptor agonist call (UniProt Q9R0K2) | odorant receptor agonist call (UniProt Q9WU86) |
| --- | --- | --- | --- | --- | --- | --- | --- | --- | --- | --- | --- | --- |
| O=C1CCOc2ccccc21 | inactive | inactive | inactive | inactive | inactive | inactive | inactive | inactive | inactive | inactive | inactive | inactive |
| CC(=O)OCc1ccccc1 | inactive | inactive | inactive | inactive | active | inactive | inactive | inactive | inactive | inactive | inactive | inactive |
| CCCCCOC(=O)CCCCC | inactive | inactive | inactive | inactive | inactive | inactive | inactive | inactive | inactive | inactive | inactive | inactive |
| CCCCCCCCCS | inactive | inactive | inactive | inactive | inactive | inactive | inactive | inactive | active | inactive | inactive | inactive |
| CCCCCCCCS | inactive | inactive | inactive | inactive | inactive | inactive | inactive | inactive | inactive | inactive | inactive | inactive |
